Compounds with a hit are over-represented: about 1.9% of the library has one in this group of screens.
CHRM4 antagonist = antagonists of human muscarinic M4 receptor (CHRM4); AID 624125; P08173; inhibition, % at 3 µM; CHO-hM4 cells, ACh EC80, Fluo-8 calcium fluorescence; 0.73% of 360,000 active;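 active = inhibition above its plate's cutoff, the mean inhibition of sample wells plus 3 SD, cut at about 27% in these data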;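 note: 0% = acetylcholine EC80 with DMSO and 100% = DMSO without agonist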
Target sequence (P08173 whole entry, looked up): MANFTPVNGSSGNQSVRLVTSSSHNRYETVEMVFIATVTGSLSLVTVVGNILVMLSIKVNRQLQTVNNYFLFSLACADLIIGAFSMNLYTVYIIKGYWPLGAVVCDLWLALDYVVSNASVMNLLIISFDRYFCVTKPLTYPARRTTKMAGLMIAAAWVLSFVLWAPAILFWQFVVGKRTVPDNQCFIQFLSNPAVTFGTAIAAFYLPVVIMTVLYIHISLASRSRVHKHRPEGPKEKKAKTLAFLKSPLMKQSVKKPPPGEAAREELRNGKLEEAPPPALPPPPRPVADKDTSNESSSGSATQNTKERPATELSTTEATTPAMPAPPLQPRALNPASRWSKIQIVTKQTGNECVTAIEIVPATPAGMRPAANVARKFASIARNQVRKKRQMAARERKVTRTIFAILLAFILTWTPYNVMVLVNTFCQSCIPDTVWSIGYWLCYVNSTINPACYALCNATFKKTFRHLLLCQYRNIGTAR
M5 ag = agonists of human muscarinic M5 receptor (CHRM5); CHO-K1 hM5 cells, Fluo-8 calcium fluorescence; 0% DMSO wells, 100% maximal acetylcholine response; activation, % at 3 µM; 0.19% of 360,000 active;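 active = activation above the run's mean over test compounds plus 3 SD, cut at about 23% in these data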;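 note: signal is peak over basal fluorescence ratio across the kinetic read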
M5 PAM = CHRM5 positive allosteric modulation; P08912; CHO-K1 hM5, Fluo-8 calcium, ACh EC20 PAM; 0% = ACh EC20, 100% = ACh EC100; activation, % at 3 µM; 0.3% of 360,000 active; AID 624038;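 active = activation above the run cutoff, the mean activation of all test compounds plus 3 SD, cut at about 18% in these data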
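System: CHO-K1 hM5 cells. Reagent: acetylcholine, EC20 level. Compound dosing: single dose, 3 µM nominal final test concentration. Timing: Post-acetylcholine fluorescence recording 140 s. Detection: Fluo-8 calcium fluorescence. Read-out: % activation, ACh-normalized. Benchmarks: ACh EC20 and EC100 wells. Repeats: singlicate, one well per test compound.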
CHRM4 PAM = CHRM4 positive allosteric modulation; CHO-K1 hM4/Gqi5, Fluo-8 calcium fluorescence, ACh EC20; 0% = ACh EC20, 100% = maximal ACh; 0.4% of 360,000 active; activation, % at 3 µM;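 active = activation above its plate's cutoff, the mean activation of sample wells plus 3 SD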
M5 antag = blocks acetylcholine activation of human M5 receptor; inhibition, % at 3 µM; P08912; CHO-hM5 cells, Fluo-8 calcium fluorescence, ACh EC80; 0.59% of 360,000 active; AID 624040;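 active = inhibition above a per-plate cutoff, the mean of that plate's test compounds plus 3 SD, cut at about 27% in these data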;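 note: 0% = acetylcholine EC80 with DMSO and 100% = DMSO without agonist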
M4 ag = CHRM4 agonism in calcium assay. activation, % at 3 µM. CHO-K1 hM4/Gqi5, Fluo-8 calcium fluorescence; vehicle 0%, full acetylcholine response 100%. AID 624127. 0.14% of 360,000 active. P08173;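 active = activation above the run mean over all test wells plus 3 SD, cut at about 32% in these data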;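 note: peak over basal fluorescence ratio per well then scaled between controls; 0% = DMSO wells and 100% = acetylcholine at EC100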
Numbers without * were called inactive.

Results for CCCCN(CC)C(=O)c1cc2cc3ccc(OC)cc3nc2o1 ?
CHRM4 antagonist: 5; M5 ag: 17; M5 PAM: 42*; CHRM4 PAM: 14; M5 antag: -1; M4 ag: 3

What do the screens show for `OC(CC#CCN1CCOCC1)(c1ccccc1)c1ccccc1`?
CHRM4 antagonist: 9; M5 ag: 1; M5 PAM: -6; CHRM4 PAM: -3; M5 antag: 4; M4 ag: 2

How did COc1ccc(CN(C)C(=O)c2cc(-c3ccc(OC)c(OC)c3)nc3ccccc23)c(OC)c1 do in these assays?
CHRM4 antagonist: 27*; M5 ag: -5; M5 PAM: -8; CHRM4 PAM: -11; M5 antag: 20; M4 ag: 13

What do the screens show for `CCOC(=O)[C@]12CCCC=C1N(Cc1ccc(Cl)cc1Cl)C(=O)[C@H](CC(=O)NCCc1ccccc1OC)C2`?
CHRM4 antagonist: -5; M5 ag: -5; M5 PAM: 0; CHRM4 PAM: -2; M5 antag: -6; M4 ag: -1

What do the screens show for `CCC(=O)c1ccccc1OCCCN1CCC(Cc2ccccc2)CC1`?
CHRM4 antagonist: 42*; M5 ag: -11; M5 PAM: -28; CHRM4 PAM: -18; M5 antag: 12; M4 ag: 24

How did CCC(=O)Nc1cccc(NC(=O)CSc2nnc(C3CC3)n2C)c1 do in these assays?
CHRM4 antagonist: -13; M5 ag: 4; M5 PAM: 36*; CHRM4 PAM: 2; M5 antag: -7; M4 ag: 1

What do the screens show for `CC(=O)NC(c1ccccc1)c1nc(-c2ccc(F)c(Cl)c2)cs1` (stereo not given)?
CHRM4 antagonist: 5; M5 ag: -1; M5 PAM: 1; CHRM4 PAM: -4; M5 antag: -1; M4 ag: 2

Results for CCOC(=O)N1CCN(c2ncc(C(F)(F)F)cc2Cl)CC1 ?
CHRM4 antagonist: -6; M5 ag: -5; M5 PAM: -4; CHRM4 PAM: 23*; M5 antag: -8; M4 ag: 1

What do the screens show for `Cc1nc(N2CCN(S(=O)(=O)c3cccs3)CC2)c2c(-c3ccccc3)c(C)sc2n1`?
CHRM4 antagonist: -3; M5 ag: -1; M5 PAM: 0; CHRM4 PAM: -2; M5 antag: 2; M4 ag: 0

What do the screens show for `CC(C)CCN1CCN(Cc2cccc(-n3cccn3)c2)CC1CCO` (stereo not given)?
CHRM4 antagonist: 2; M5 ag: -8; M5 PAM: -1; CHRM4 PAM: -25; M5 antag: 4; M4 ag: 0

Results for CCOC(=O)C1CN(S(=O)(=O)c2ccc(C)cc2)C1 ?
CHRM4 antagonist: -9; M5 ag: -7; M5 PAM: 20*; CHRM4 PAM: 2; M5 antag: -4; M4 ag: 1

How did COc1ccc(OC)c(-c2csc(NC(=O)Cc3ccccc3OC)n2)c1 do in these assays?
CHRM4 antagonist: -21; M5 ag: -6; M5 PAM: 1; CHRM4 PAM: -5; M5 antag: 3; M4 ag: 4

What do the screens show for `Cc1nn(CC(=O)NCCCN2CCC(Cc3ccccc3)CC2)c(=O)c2cc(-c3ccccc3)nn12`?
CHRM4 antagonist: 17; M5 ag: -6; M5 PAM: -5; CHRM4 PAM: -14; M5 antag: 7; M4 ag: 10

How did CCc1nnc(NC(=O)c2ccc(S(=O)(=O)N(C)Cc3ccccc3)cc2)o1 do in these assays?
CHRM4 antagonist: -8; M5 ag: 1; M5 PAM: 6; CHRM4 PAM: 16*; M5 antag: 6; M4 ag: 3

Results for COCCCN(C(=O)c1ccccc1)c1nc(-c2ccc(OC)cc2)cs1 ?
CHRM4 antagonist: 10; M5 ag: -6; M5 PAM: -2; CHRM4 PAM: -4; M5 antag: -2; M4 ag: 0

Results for O=C(CN1C(=O)c2ccccc2S1(=O)=O)c1ccc2c(c1)OCCO2 ?
CHRM4 antagonist: -7; M5 ag: 2; M5 PAM: 21*; CHRM4 PAM: -2; M5 antag: -16; M4 ag: 2

How did O=C(NCc1ccccc1)C1C(c2ccccc2)=Nc2ccccc2N1C(=O)c1cccnc1 (stereo not given) do in these assays?
CHRM4 antagonist: 7; M5 ag: 1; M5 PAM: -3; CHRM4 PAM: 12; M5 antag: 4; M4 ag: 2

How did COc1cccc(C(=O)NCCSCc2c(F)cccc2Cl)c1 do in these assays?
CHRM4 antagonist: -12; M5 ag: -13; M5 PAM: 10; CHRM4 PAM: -2; M5 antag: -3; M4 ag: 6

Results for O=C1C(Cl)=C(Nc2ccc(O)cc2)C(=O)c2ccccc21 ?
CHRM4 antagonist: 64*; M5 ag: -19; M5 PAM: -26; CHRM4 PAM: -24; M5 antag: 41*; M4 ag: -2

How did CC(C)C[C@H]1CN([C@@H](Cc2ccccc2)CN2CCC[C@@H]2CN2C(=O)C(=O)NC[C@@H]2Cc2ccccc2)C(=O)C(=O)N1CC1CCCCC1 do in these assays?
CHRM4 antagonist: -5; M5 ag: -4; M5 PAM: -8; CHRM4 PAM: -2; M5 antag: 12; M4 ag: -2

Results for CN1CCC(=C2c3ccccc3C(O)c3ccccc32)CC1 (stereo not given) ?
CHRM4 antagonist: 96*; M5 ag: -7; M5 PAM: -19; CHRM4 PAM: -20; M5 antag: 99*; M4 ag: 2

Results for O=C(Nc1c[nH]c(=O)[nH]c1=O)c1cccc([N+](=O)[O-])c1 ?
CHRM4 antagonist: -7; M5 ag: 4; M5 PAM: 22*; CHRM4 PAM: -7; M5 antag: -16; M4 ag: 1

Results for Cc1cccc(N2C(=O)c3ccc(C(=O)Nc4c[nH]c(=O)[nH]c4=O)cc3C2=O)c1 ?
CHRM4 antagonist: 27*; M5 ag: -1; M5 PAM: 6; CHRM4 PAM: 16; M5 antag: -5; M4 ag: 1

How did O=c1[nH]c2ccccc2c2nc(-c3cccc(S(=O)(=O)N4CCCC4)c3)nn12 do in these assays?
CHRM4 antagonist: 29*; M5 ag: -3; M5 PAM: -5; CHRM4 PAM: 19; M5 antag: 6; M4 ag: 1

Compound activity from PubChem BioAssay.
